{"source": "ChEMBL document CHEMBL1147670", "about": "“2,6-disubstituted and 2,6,8-trisubstituted purines as adenosine receptor antagonists” (J Med Chem, 2006)", "key": {"Adenosine receptor A3": {"biological_target": "T1, Adenosine receptor A3 (Homo sapiens, UniProt P0DMS8)", "T1 sequence (P0DMS8 whole entry)": "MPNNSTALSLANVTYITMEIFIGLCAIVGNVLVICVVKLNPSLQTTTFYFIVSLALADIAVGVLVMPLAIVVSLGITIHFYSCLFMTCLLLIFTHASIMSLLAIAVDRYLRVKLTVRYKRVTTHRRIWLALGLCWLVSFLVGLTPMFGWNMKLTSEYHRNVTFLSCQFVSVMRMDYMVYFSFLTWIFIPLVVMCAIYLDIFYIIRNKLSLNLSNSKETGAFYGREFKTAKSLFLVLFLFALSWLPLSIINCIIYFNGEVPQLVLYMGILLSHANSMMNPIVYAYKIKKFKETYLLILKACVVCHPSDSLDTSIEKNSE", "test": "Displacement of [125I]AB-MECA from human adenosine A3 receptor expressed in HEK293 cells", "assay_type": "cell-based"}, "Adenosine receptor A1 [1]": {"biological_target": "T2, Adenosine receptor A1 (Homo sapiens, UniProt P30542)", "T2 sequence (P30542 whole entry)": "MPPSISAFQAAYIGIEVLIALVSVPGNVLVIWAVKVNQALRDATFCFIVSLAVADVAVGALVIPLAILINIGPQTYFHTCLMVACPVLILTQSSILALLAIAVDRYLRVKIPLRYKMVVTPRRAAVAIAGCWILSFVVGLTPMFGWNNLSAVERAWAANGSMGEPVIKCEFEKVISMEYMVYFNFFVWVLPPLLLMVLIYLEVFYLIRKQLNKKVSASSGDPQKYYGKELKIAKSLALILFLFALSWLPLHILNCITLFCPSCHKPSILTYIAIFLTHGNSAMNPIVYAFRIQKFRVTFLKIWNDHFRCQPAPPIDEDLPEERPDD", "test": "Displacement of [3H]DPCPX from human adenosine A1 receptor expressed in CHO cells", "assay_type": "cell-based", "how_it_was_run": "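Competition binding against [³H]DPCPX (K_D 1.6 nM) at human A1 receptors expressed in CHO cells. Ki was derived by nonlinear regression, mean ± SEM, n = 3.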"}, "Adenosine receptor A2a [2]": {"biological_target": "T3, Adenosine receptor A2a (Homo sapiens, UniProt P29274)", "T3 sequence (P29274 whole entry)": "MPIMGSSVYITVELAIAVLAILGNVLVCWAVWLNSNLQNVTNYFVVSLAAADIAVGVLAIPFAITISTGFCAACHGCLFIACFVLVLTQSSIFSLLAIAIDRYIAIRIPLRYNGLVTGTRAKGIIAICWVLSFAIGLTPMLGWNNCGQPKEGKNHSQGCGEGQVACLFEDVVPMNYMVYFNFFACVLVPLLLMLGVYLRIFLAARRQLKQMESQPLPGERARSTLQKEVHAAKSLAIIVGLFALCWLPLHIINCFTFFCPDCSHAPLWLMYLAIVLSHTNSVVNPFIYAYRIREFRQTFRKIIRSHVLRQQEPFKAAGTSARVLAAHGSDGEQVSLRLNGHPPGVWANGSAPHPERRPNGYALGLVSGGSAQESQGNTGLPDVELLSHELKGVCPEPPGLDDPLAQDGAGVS", "test": "Displacement of [3H]ZM 241385 from human adenosine A2a receptor expressed in HEK293 cells", "assay_type": "cell-based", "how_it_was_run": "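Radioligand competition using [³H]ZM 241385 (K_D 1.0 nM) at human A2A receptors expressed in HEK 293 cells. Ki was obtained by nonlinear regression, ± SEM, n = 3.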"}, "Adenosine receptor A2a [3]": {"biological_target": "T3, Adenosine receptor A2a", "test": "Displacement of [3H]ZM 241385 from human adenosine A2a receptor expressed in HEK293 cells at 1 uM", "assay_type": "cell-based", "how_it_was_run": "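Single-point screen at 1 µM for % displacement of specific [³H]ZM 241385 binding at human A2A receptors in HEK 293 cells, n = 2.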"}, "[4]": {"biological_target": "T4, Adenosine receptor A1 (Homo sapiens) (UniProt P30542)", "T4 sequence (whole entry)": "T2 sequence (P30542 whole entry)", "test": "Displacement of [3H]DPCPX from human adenosine A1 receptor expressed in CHO cells at 1 uM", "assay_type": "cell-based", "how_it_was_run": "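Inhibition of specific [³H]DPCPX binding to human A1 receptors in CHO cells by test compound at 1 µM, reported as % displacement, n = 2.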"}, "[5]": {"biological_target": "Adenosine receptors; A1 & A2a (Homo sapiens) (UniProt P30542+P29274)", "sequence (P29274 whole entry, looked up, one chain of several)": "as the sequence (P29274 whole entry) above", "test": "Selectivity for human adenosine A1 receptor over adenosine A2a receptor", "assay_type": "protein assay", "how_it_was_run": "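Ki values from radioligand displacement binding at each receptor. Human A1 expressed in CHO cells with [3H]DPCPX (KD 1.6 nM); human A2A expressed in HEK 293 cells with [3H]ZM 241385 (KD 1.0 nM). Ki from nonlinear regression, mean ± SEM (n = 3); selectivity compares the A1 and A2A Ki values.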"}, "[6]": {"biological_target": "T4, Adenosine receptor A1 (Homo sapiens)", "test": "(§1) Activity against human adenosine A1 receptor in CHO cells assessed by the antagonizing effect of 100 nM CPA on forskolin-induced cAMP production", "assay_type": "functional, cell-based", "how_it_was_run": "(§2)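 Whole-cell cAMP assay in CHO cells expressing human A1 receptor, 2 × 10⁵ cells/well grown overnight as a monolayer. Cells were pretreated 30 min at 37 °C with adenosine deaminase 0.8 IU/mL, rolipram 50 µM and cilostamide 50 µM in HEPES/DMEM pH 7.4. Compound was then given against 100 nM CPA, followed by forskolin 10 µM for 15 min. cAMP was measured by [³H]cAMP/PKA competition. A full concentration-response curve gave K_B.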"}, "Adenosine receptor A1 [7]": {"biological_target": "T2, Adenosine receptor A1", "test": "as §1", "assay_type": "functional, cell-based", "how_it_was_run": "as §2"}, "[8]": {"biological_target": "T4, Adenosine receptor A1 (Homo sapiens)", "test": "Activity against human adenosine A1 receptor in CHO cells by increase of forskolin-induced cAMP production at 100 nM", "assay_type": "functional, cell-based", "details": "filed as antagonist", "how_it_was_run": "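Human A1-expressing CHO monolayers were preincubated 30 min at 37 °C with adenosine deaminase (0.8 IU/mL), rolipram and cilostamide (50 µM each) in HEPES/DMEM pH 7.4. Test compound at 100 nM was added for 10 min, then forskolin 10 µM for 15 min, and the reaction was stopped with ice-cold 0.1 M HCl. cAMP was measured by [³H]cAMP competition for PKA. Forskolin alone was set at 100% and CPA 1 µM at 0%. At least three experiments in duplicate.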"}}, "note": "The source made the active and inactive calls. The calls are words filed in the database; no cut-off is given here."}
{"smiles": "Cc1ccc(-c2nc(-c3ccccc3)c3[nH]cnc3n2)cc1", "values": [{"measurement": "Ki", "setting": "Adenosine receptor A3", "result": 9.4, "unit": "nM"}, {"measurement": "Ki", "setting": "Adenosine receptor A1 [1]", "result": 4, "unit": "nM"}, {"measurement": "Ki", "setting": "Adenosine receptor A2a [2]", "result": 289, "unit": "nM"}]}
{"smiles": "Cc1ccc(-c2nc(-c3ccccc3)nc3nc(C4CCCCC4)[nH]c23)cc1", "values": [{"measurement": "Ki", "setting": "Adenosine receptor A1 [1]", "result": 36, "unit": "nM"}]}
{"smiles": "Cc1ccc(-c2nc(-c3ccc(C)cc3)c3[nH]cnc3n2)cc1", "values": [{"measurement": "Ki", "setting": "Adenosine receptor A3", "result": 9.3, "unit": "nM"}, {"measurement": "Activity", "setting": "Adenosine receptor A2a [3]", "result": 4, "unit": "%"}, {"measurement": "Ki", "setting": "Adenosine receptor A1 [1]", "result": 235, "unit": "nM"}]}
{"smiles": "c1ccc(-c2nc(-c3ccccc3)c3[nH]c(-c4ccccc4)nc3n2)cc1", "values": [{"measurement": "Ki", "setting": "Adenosine receptor A3", "result": 49, "unit": "nM"}, {"measurement": "Ki", "setting": "Adenosine receptor A1 [1]", "result": 21, "unit": "nM"}, {"measurement": "Ki", "setting": "Adenosine receptor A2a [2]", "result": 66, "unit": "nM"}]}
{"smiles": "COc1ccc(-c2[nH]c(-c3ccccc3)nc3nc(C4CCCCC4)nc2-3)cc1", "values": [{"measurement": "Ki", "setting": "Adenosine receptor A3", "result": 138, "unit": "nM"}, {"measurement": "Activity", "setting": "Adenosine receptor A2a [3]", "result": 27, "unit": "%"}, {"measurement": "Ki", "setting": "Adenosine receptor A1 [1]", "result": 3.7, "unit": "nM"}]}
{"smiles": "COc1ccc(-c2nc(-c3ccccc3)c3[nH]cnc3n2)cc1", "values": [{"measurement": "Ki", "setting": "Adenosine receptor A3", "result": 4, "unit": "nM"}, {"measurement": "Activity", "setting": "Adenosine receptor A2a [3]", "result": 47, "unit": "%"}, {"measurement": "Ki", "setting": "Adenosine receptor A1 [1]", "result": 32, "unit": "nM"}]}
{"smiles": "CCCc1nc2nc(-c3ccccc3)nc(-c3ccccc3)c2[nH]1", "values": [{"measurement": "Ki", "setting": "Adenosine receptor A3", "result": 17, "unit": "nM"}, {"measurement": "Ki", "setting": "Adenosine receptor A1 [1]", "result": 4.4, "unit": "nM"}, {"measurement": "Ki", "setting": "Adenosine receptor A2a [2]", "result": 167, "unit": "nM"}]}
{"smiles": "Clc1ccc(-c2nc(-c3ccc(Cl)cc3)c3[nH]cnc3n2)cc1", "values": [{"measurement": "Ki", "setting": "Adenosine receptor A3", "result": 68, "unit": "nM"}, {"measurement": "Activity", "setting": "[4]", "result": 21, "unit": "%"}, {"measurement": "Activity", "setting": "Adenosine receptor A2a [3]", "result": 11, "unit": "%"}]}
{"smiles": "c1ccc(-c2nc(-c3ccccc3)c3nc(C4CCCC4)nc-3[nH]2)cc1", "values": [{"measurement": "Ratio Ki", "setting": "[5]", "result": 190}, {"measurement": "Ki", "setting": "Adenosine receptor A3", "result": 35, "unit": "nM"}, {"measurement": "Ki", "setting": "Adenosine receptor A1 [1]", "result": 0.29, "unit": "nM"}, {"measurement": "Ki", "setting": "Adenosine receptor A2a [2]", "result": 55, "unit": "nM"}, {"measurement": "Activity", "setting": "[6]", "result": "Active"}]}
{"smiles": "COc1ccc(-c2nc(-c3ccc(OC)cc3)c3[nH]cnc3n2)cc1", "values": [{"measurement": "Ki", "setting": "Adenosine receptor A3", "result": 165, "unit": "nM"}, {"measurement": "Activity", "setting": "[4]", "result": 40, "unit": "%"}, {"measurement": "Activity", "setting": "Adenosine receptor A2a [3]", "result": 37, "unit": "%"}]}
{"smiles": "Clc1ccc(-c2[nH]c(-c3ccccc3)nc3nc(C4CCCCC4)nc2-3)cc1Cl", "values": [{"measurement": "Activity", "setting": "Adenosine receptor A2a [3]", "result": 20.3, "unit": "%"}, {"measurement": "Ki", "setting": "Adenosine receptor A1 [1]", "result": 37, "unit": "nM"}]}
{"smiles": "Cn1c(C2CCCCC2)nc2c(-c3ccccc3)nc(-c3ccccc3)nc21", "values": [{"measurement": "Activity", "setting": "[4]", "result": 24, "unit": "%"}, {"measurement": "Activity", "setting": "Adenosine receptor A2a [3]", "result": 0, "unit": "%"}]}
{"smiles": "Clc1ccc(-c2nc(-c3ccccc3)nc3nc(C4CCCCC4)[nH]c23)cc1", "values": [{"measurement": "Ki", "setting": "Adenosine receptor A3", "result": 243, "unit": "nM"}, {"measurement": "Ki", "setting": "Adenosine receptor A1 [1]", "result": 25, "unit": "nM"}]}
{"smiles": "Cc1ccc(-c2[nH]c(-c3ccccc3)nc3nc(C4CCCCC4)nc2-3)cc1", "values": [{"measurement": "Activity", "setting": "Adenosine receptor A2a [3]", "result": 9, "unit": "%"}]}
{"smiles": "c1ccc(-c2nc(-c3ccccc3)c3[nH]cnc3n2)cc1", "values": [{"measurement": "Ki", "setting": "Adenosine receptor A3", "result": 38, "unit": "nM"}, {"measurement": "Ki", "setting": "Adenosine receptor A1 [1]", "result": 4.1, "unit": "nM"}, {"measurement": "Ki", "setting": "Adenosine receptor A2a [2]", "result": 53, "unit": "nM"}]}
{"smiles": "c1ccc(-c2nc(-c3ccccc3)c3nc(C4CCCCC4)nc-3[nH]2)cc1", "values": [{"measurement": "Ki", "setting": "Adenosine receptor A3", "result": 200, "unit": "nM"}, {"measurement": "Ki", "setting": "Adenosine receptor A1 [1]", "result": 0.73, "unit": "nM"}, {"measurement": "Ki", "setting": "Adenosine receptor A2a [2]", "result": 118, "unit": "nM"}, {"measurement": "IC50", "setting": "Adenosine receptor A1 [7]", "result": 477, "unit": "nM"}]}
{"smiles": "CC(C)c1nc2[nH]c(-c3ccccc3)nc(-c3ccccc3)c-2n1", "values": [{"measurement": "Ki", "setting": "Adenosine receptor A3", "result": 9.5, "unit": "nM"}, {"measurement": "Activity", "setting": "[8]", "result": "Antagonist"}, {"measurement": "Ki", "setting": "Adenosine receptor A1 [1]", "result": 0.82, "unit": "nM"}, {"measurement": "Ki", "setting": "Adenosine receptor A2a [2]", "result": 148, "unit": "nM"}]}
{"smiles": "Clc1ccc(-c2[nH]c(-c3ccccc3)nc3nc(C4CCCCC4)nc2-3)cc1", "values": [{"measurement": "Activity", "setting": "Adenosine receptor A2a [3]", "result": 24, "unit": "%"}]}
{"smiles": "Clc1ccc(-c2nc(-c3ccccc3)c3[nH]cnc3n2)cc1", "values": [{"measurement": "Ki", "setting": "Adenosine receptor A3", "result": 94, "unit": "nM"}, {"measurement": "Ki", "setting": "Adenosine receptor A1 [1]", "result": 27, "unit": "nM"}, {"measurement": "Ki", "setting": "Adenosine receptor A2a [2]", "result": 315, "unit": "nM"}]}
